The term AUC(0-t) denotes the area under the concentration-time curve up to a stated or last time point. The low end stands for less exposure, the high end for more exposure. In general, Vd refers to a proportionality between amount in the body and measured concentration, not a real space. The clearance is a measure of how efficiently the substance is removed, as volume per time. The low end stands for a low capacity for elimination, the high end for a high capacity for elimination. For orientation: half-life means the time needed for the level to fall by half in the phase considered. A higher half-life goes with slow decline. The term IC50 denotes the concentration needed to halve the response being measured. As a reminder, the EC50 is the concentration that produces a half-maximal response.

The source of these data is paper PMC9398179 (Molecular Cancer Therapeutics, 2021).

Data set [1] in a line: Plasma protein binding, human plasma. It is filed as in vitro ADME.
For the next data set, the system named is M-NFS-60 cells. Kind of data set: M-NFS-60 cell proliferation assay. The format is cell-based, mouse. The conditions noted are these: 1,000 ng/mL versus 10 ng/mL CSF1.
In the next data set the test system is TGCT patients. The conditions noted are these: across all trials of pexidartinib in TGCT; cited from earlier work.
In the next data set the test system is MC38 colorectal cancer. Kind of data set: MC38 syngeneic colorectal cancer model. The format is in vivo, C57BL/6 mice. The procedure, abridged: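 Female C57BL/6 mice implanted s.c. in the lower right flank with 1×10^6 MC38 cells in PBS. Randomized at mean tumor 104 mm³ and dosed days 12–39: test compound 10 mg/kg oral daily (0.4% HPMC vehicle) plus isotype or anti-PD1 10 mg/kg i.p. twice weekly, n = 15. Five per group taken day 32, 2 h post-dose; fresh tumors analysed by flow cytometry (macrophages CD45/CD11b/F4/80).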

A short description of data set [2]: Mouse pharmacokinetics at steady state. It is filed as in vivo, DBA/1 mice. The conditions noted are these: female, DBA/1, mouse, plasma, po, 3 mg/kg.
A short description of data set [3]: Crossover pharmacokinetic study in rats. The format is in vivo, Sprague-Dawley rats. The procedure, abridged:
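Crossover design in 3 fasted male Sprague-Dawley rats. Single IV dose of 1 mg/kg in 20% Captisol / 25 mmol/L pH 2 phosphate buffer, or oral 10 mg/kg in 0.4% HPMC. Plasma sampled at 0, 0.083 (IV only), 0.25, 0.5, 1, 2, 4, 6, 8, 12 and 24 h and analysed by LC/MS.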

Data set [4] is described as follows: Mouse pharmacokinetics after a single oral dose. The format is in vivo, DBA/1 mice. The conditions noted are these: 3.75 mg/kg single oral dose.
For data set [5], the system named is human osteoclast precursors. Nature of the data set: Osteoclast differentiation assay. It is filed as cell-based. The conditions noted are these: 240 h, read-out: IC50, osteoclast differentiation. A digest of the protocol:
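Human osteoclast precursors thawed into complete medium with 66 ng/mL RANKL and 33 ng/mL human CSF1. Plated at 2,500 cells/well onto serially diluted test compound in triplicate (0.1% DMSO final). Cultured 10 days at 37°C. Differentiation read as tartrate-resistant acid phosphatase activity in supernatant, absorbance at 550 nm.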

The next data set has as its target hERG channel (Homo sapiens, UniProt Q12809). Nature of the data set: Predictor hERG fluorescence polarization binding assay.
The test system of data set [6] is tenosynovial giant cell tumor (TGCT). Kind of data set: Phase I/II study DCC-3014-01-001. The format is in vivo, human.
Data set [7] can be described thus: Plasma protein binding, mouse plasma. The format is in vitro ADME.
Another data set has as its system CD68+ macrophages. Kind of data set: CD68+ macrophages in rat tissues. The format is in vivo, Sprague-Dawley rats. To be noted: 15 mg/kg/day orally, 14 days. The procedure, abridged: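 Male Sprague-Dawley rats dosed orally for 14 days with 0.4% HPMC vehicle or test compound 15 mg/kg daily (5 per group). FFPE organ tissues stained for CD68 with DAPI counterstain. Five nonoverlapping fields imaged at 20× per tissue. Total cell counts and CD68⁺ cell density (cells/mm²) determined.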

The target of another data set is MDR1 drug transporter (Homo sapiens, UniProt P08183). Nature of the data set: MDR1 transporter inhibition. It is filed as in vitro ADME.
Chain of MDR1 drug transporter (P08183 whole entry): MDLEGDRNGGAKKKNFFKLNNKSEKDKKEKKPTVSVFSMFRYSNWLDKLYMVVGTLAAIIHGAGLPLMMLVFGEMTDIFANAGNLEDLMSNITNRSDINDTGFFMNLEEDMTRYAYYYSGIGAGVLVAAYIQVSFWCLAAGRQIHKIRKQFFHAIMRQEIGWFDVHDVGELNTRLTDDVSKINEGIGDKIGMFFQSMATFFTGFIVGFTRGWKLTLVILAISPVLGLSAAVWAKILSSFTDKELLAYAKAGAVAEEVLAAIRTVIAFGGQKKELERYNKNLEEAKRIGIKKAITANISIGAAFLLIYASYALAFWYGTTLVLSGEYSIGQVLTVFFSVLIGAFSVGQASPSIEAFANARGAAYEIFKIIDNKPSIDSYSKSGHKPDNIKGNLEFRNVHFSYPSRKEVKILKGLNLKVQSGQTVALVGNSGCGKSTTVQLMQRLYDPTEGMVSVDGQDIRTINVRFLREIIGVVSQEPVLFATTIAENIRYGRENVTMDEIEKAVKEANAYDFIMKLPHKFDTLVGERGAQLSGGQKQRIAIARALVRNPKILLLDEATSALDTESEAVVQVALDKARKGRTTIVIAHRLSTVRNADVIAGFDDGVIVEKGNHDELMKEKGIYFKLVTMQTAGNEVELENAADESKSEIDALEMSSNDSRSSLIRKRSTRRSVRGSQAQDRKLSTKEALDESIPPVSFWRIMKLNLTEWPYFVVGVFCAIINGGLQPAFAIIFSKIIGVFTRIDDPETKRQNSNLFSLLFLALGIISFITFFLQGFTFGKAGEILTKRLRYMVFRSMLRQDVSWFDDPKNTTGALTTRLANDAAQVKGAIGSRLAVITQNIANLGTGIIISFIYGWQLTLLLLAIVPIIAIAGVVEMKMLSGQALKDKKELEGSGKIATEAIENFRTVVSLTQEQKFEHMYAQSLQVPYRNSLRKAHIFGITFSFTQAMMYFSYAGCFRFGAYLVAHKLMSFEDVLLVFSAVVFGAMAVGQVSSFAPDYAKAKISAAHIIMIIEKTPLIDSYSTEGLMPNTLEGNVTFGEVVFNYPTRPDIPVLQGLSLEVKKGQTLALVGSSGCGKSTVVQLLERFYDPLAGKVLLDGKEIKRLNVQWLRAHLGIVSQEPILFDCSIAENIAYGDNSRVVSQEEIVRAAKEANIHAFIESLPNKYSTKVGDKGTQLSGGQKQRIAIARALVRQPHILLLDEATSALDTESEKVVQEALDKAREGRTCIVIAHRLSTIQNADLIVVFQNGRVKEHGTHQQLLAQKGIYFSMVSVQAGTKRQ
Data set [8] concerns CSF1-stimulated cFOS expression in mouse spleens. Nature of the data set: Mouse PK/PD model, six daily oral doses. It is filed as in vivo.
Data set [9] concerns CSF1R signaling (phospho-ERK) in monocytes in human whole blood. Kind of data set: Whole blood phospho-ERK flow cytometry assay. To be noted: Monocyte, read-out: adjusted free IC50. The format is cell-based. The procedure, abridged: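 Whole blood from a healthy donor (K2EDTA) incubated with test compound in 100 µL aliquots for 4 h at 37°C, then stimulated with CSF1 10 ng/mL for 5 min. RBCs lysed and cells fixed, permeabilized on ice, and stained with anti-CD14-PE and anti-phospho-ERK1/2. Median phospho-ERK fluorescence measured in CD14⁺ cells, from 50,000 events in the WBC gate.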
For orientation: In flow cytometry, cells or beads pass a laser one at a time.

The nature of data set [10]: Crossover pharmacokinetic study in dogs. The format is in vivo, Beagle dogs. A digest of the protocol: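 Crossover design in 3 fasted male Beagle dogs. Single IV dose of 1 mg/kg in 20% Captisol / 25 mmol/L pH 2 phosphate buffer, or oral 3, 10 or 30 mg/kg in 0.4% HPMC. Plasma sampled at 0, 0.083 (IV only), 0.25, 0.5, 1, 2, 4, 6, 8, 12 and 24 h. Quantified by LC/MS.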
In data set [11] the test system is PC3 prostate cancer peritibial implant xenograft. Kind of data set: PC3 peritibial implant bone invasion xenograft model. It is filed as in vivo, nude mice. To be noted: 10 mg/kg once or twice daily, oral. A digest of the protocol: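 Male athymic nude mice acclimated 7 days, then implanted with 1×10^6 PC3 cells in serum-free MEM between tibia and fibula of the right leg. Randomized by body weight. Oral dosing began 6 h post-implant, days 1–32: 0.4% HPMC vehicle or test compound 10 mg/kg once or twice daily, n = 20 per group. Tumor burden = (length × width²)/2 from calipers, measured 2–3 times weekly.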

Data set [12] has as its system cytochrome P450 (CYP) isoforms. Kind of data set: Cytochrome P450 inhibition, all isoforms studied. It is filed as in vitro ADME.
The subject of data set [13] is cytochrome P450 (CYP) isoforms (all isoforms studied). Kind of data set: Cytochrome P450 inhibition, all isoforms studied. It is filed as in vitro ADME.
[14] abbreviates: male, Sprague-Dawley, rat, plasma, intravenous, 1 mg/kg.
Where [15] appears, read: 3 TGCT patients, cycle 2 day 1, trough and 4 hours after dose.
The mark [16] stands for this setting: male, beagle, dog, plasma, intravenous, 1 mg/kg.

Structures are written as SMILES. Where “and” joins values, the source holds several entries; their conditions need not be identical. Identical values can stand only once.

Chain of hERG channel (Q12809 whole entry): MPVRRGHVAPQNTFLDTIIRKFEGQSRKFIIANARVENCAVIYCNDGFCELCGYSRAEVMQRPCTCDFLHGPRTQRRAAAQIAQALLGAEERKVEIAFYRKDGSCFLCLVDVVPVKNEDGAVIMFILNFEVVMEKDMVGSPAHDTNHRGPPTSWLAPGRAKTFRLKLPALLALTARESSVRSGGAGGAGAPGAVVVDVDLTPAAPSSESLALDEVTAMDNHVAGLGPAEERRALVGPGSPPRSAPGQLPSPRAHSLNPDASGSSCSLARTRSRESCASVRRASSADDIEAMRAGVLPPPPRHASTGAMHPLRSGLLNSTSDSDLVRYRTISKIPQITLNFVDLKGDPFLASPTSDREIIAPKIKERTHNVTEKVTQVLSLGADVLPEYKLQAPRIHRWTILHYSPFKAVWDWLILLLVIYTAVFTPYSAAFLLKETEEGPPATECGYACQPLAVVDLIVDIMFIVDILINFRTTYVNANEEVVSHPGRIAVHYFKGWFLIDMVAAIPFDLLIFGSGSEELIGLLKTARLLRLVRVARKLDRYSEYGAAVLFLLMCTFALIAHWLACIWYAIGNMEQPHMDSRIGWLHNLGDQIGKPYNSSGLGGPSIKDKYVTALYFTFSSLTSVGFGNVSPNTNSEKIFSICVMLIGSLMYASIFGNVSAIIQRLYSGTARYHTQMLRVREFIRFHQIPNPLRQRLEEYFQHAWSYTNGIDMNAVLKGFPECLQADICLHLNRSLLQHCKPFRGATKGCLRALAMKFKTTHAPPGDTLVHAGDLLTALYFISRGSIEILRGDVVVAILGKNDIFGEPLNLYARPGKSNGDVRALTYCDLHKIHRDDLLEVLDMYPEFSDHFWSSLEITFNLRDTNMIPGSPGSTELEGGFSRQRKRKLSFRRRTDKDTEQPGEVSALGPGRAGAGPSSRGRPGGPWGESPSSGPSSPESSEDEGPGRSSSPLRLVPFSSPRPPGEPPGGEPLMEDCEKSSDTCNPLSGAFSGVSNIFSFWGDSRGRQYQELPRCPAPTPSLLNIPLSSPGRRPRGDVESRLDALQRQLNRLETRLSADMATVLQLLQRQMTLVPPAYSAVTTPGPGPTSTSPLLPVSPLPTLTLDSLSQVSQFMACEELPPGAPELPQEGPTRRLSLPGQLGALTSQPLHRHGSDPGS

As for `FC(F)(F)c1ccc(CNc2ccc(Cc3c[nH]c4ncc(Cl)cc34)cn2)cn1` [Pexidartinib, pexidartinib], in [1] (method and source not stated), the plasma protein binding is recorded as over 99 % bound. Besides, the “loss of potency at high CSF1 ligand concentration” value with M-NFS-60 cells turned out to be 3.8 fold. Moreover, the “serious hepatic adverse events assessed as probably drug-related” value with TGCT patients was “five”.

Turning to `Cc1nc(-c2cnc(NC(C)C)n(C)c2=O)ccc1Oc1ccnc(-c2cnn(C)c2)c1` [Vimseltinib, vimseltinib], the “reduction of TAMs in the primary tumor” value in the data set with MC38 colorectal cancer (after 3 weeks of dosing, flow cytometry) is reported as over 6 fold. Besides, the “tumor growth inhibition (%TGI)” value in the data set on MC38 colorectal cancer (day 32, vimseltinib 10 mg/kg orally every day, anti-PD1 10 mg/kg i.p. twice a week) was 52%. Further, in [2], the AUC(0-t) was found to be 49300 ng·h/mL. Also, the Vd in data set [3] (setting [14]) worked out at 0.69 L/kg; in data set [10] (setting [16]), 1.33 L/kg. The clearance in data set [3] (setting [14]) was 0.5 mL/min/kg; in data set [10] (setting [16]), 2.5 mL/min/kg. Moreover, the half-life in data set [3] (setting [14]) is 14.2 h; in data set [10] (setting [16]), 6.8 h. The oral bioavailability in [3] (rats, 10 mg/kg oral versus 1 mg/kg IV) is listed as 76 % F; in data set [10] (dogs, simple vehicle), ~ 30 % F. In addition, the “AUC0–24” value in data set [4] is reported as 28,987 ng*hour/mL. Besides, the IC50 is 0.0093 µM in data set [5], 4.35 µM against MDR1 drug transporter, about 0.014 µM in data set [9] and over 75 µM in data set [13]. For the same compound, the EC50 on hERG channel was over 25 µM; in data set [8] (Mus musculus, po, read-out: free EC50), 0.012 µg/mL and 28 nM. At hERG channel (in vitro binding assay), the “EC20, hERG binding” value is 19.4 µM. Besides, the “bound to proteins in plasma” value in [1] (human plasma, in vitro ultracentrifugation assay) was “approximately 96.5%”. In addition, in data set [6] (setting [15]), the average plasma concentration result is listed as “approximately 500 ng/mL”. Further, the “average plasma concentration (total drug)” value in data set [6] (setting [15]) was ~ 1,200 nmol/L. Further, in data set [6] (3 patients with TGCT, cycle 2 day 1, 30 mg once a day for 5 days then 30 mg twice weekly), the “plasma CSF1 and IL34 levels” value was “increases in CSF1 and IL34 levels”. Also, in data set [6] (patient 2, right hip TGCT, after two cycles), the “change in tumor size (RECIST v1.1, MRI)” value was −25%. Besides, the bound in plasma entry in [7] is “approximately 97.2%”. In addition, in the data set on CD68+ macrophages (P < 0.0001), the “decrease in liver CD68+ macrophages” value worked out at 68%. Moreover, in the data set with CD68+ macrophages (P = 0.17), the “decrease in colon CD68+ macrophages” value is on record as 47%. In addition, the “inhibition of cFOS expression” value was “approximately 50%” in [8] (3 mg/kg, six daily doses, at 24 and 48 hours); at least 90% in [8] (3 mg/kg, six daily doses, for 12 hours); “significantly inhibited cFOS expression” in data set [8] (six daily oral doses of 1, 3, and 10 mg/kg). Moreover, in [8] (all animals in the steady-state study), the EC80 is 1,700 ng/mL. The primary tumor growth entry in [11] was “not affected”. Moreover, the “bone degradation (CT score 0–4)” value in [11] (to day 32, n = 20/cohort) is recorded as “statistically significant protection from bone degradation”. Besides, the “time-dependent or metabolism-dependent inhibition of any CYP isoform” value in [12] is listed as “no time-dependent or metabolism-dependent inhibition of any CYP isoform”.
